# Results as given in ChEMBL document CHEMBL3112586, “Synthesis of neolignans as microtubule stabilisers” (Bioorg Med Chem, 2014).
# The source made the active and inactive calls. The rule behind the calls is not given here.
# Key:
# MDA-MB-231 [1] = assay: Cytotoxicity against human MDA-MB-231 cells after 24 hrs by MTT assay; assay type: functional, cell-based; settings: MDA-MB-231, 24 h
# How it was run: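 Cells in DMEM, 10% FBS, 37 °C, 5% CO2, plated and incubated 24 h; compounds diluted in phenol-red-free DMEM with 0.5% FBS, vehicle control; after exposure, MTT (5 mg/mL stock) added 3 h, formazan dissolved in DMSO, absorbance 570 nm; IC50 derived; podophyllotoxin and tamoxifen positive controls.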
# MCF7 = assay: Cell cycle arrest in human MCF7 cells assessed as increase in sub-diploid population after 24 hrs by propidium iodide staining-based FACS analysis; assay type: functional
# How it was run: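 MCF-7 in DMEM, 10% FBS, 37 °C, 5% CO2; treated 24 h, harvested, washed cold PBS, resuspended 2 × 10⁶ cells/ml, fixed absolute ethanol, RNase A treated, propidium iodide (50 µg/mL) 30 min room temperature; DNA content by flow cytometry; phase distribution versus untreated control.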
# Mus musculus [2] = assay: Toxicity in Swiss albino mouse assessed as change in body weight at 300 mg/kg, po (reference value: 24.5 +/- 0.76 g); assay type: organism-based; parameters: dose 300 mg/kg, route oral; settings: in vivo
# Mus musculus [3] = assay: Toxicity in Swiss albino mouse assessed as change in basophil count at 5 to 1000 mg/kg, po relative to control; assay type: organism-based; parameters: dose 5-1000 mg/kg, route oral; settings: in vivo
# Mus musculus [4] = assay: Toxicity in Swiss albino mouse assessed as change in SGPT level at 50 mg/kg, po (reference value: 12.28 +/- 3.73 U/L); assay type: organism-based; parameters: dose 50 mg/kg, route oral; settings: in vivo
# Mus musculus [5] = assay: Toxicity in Swiss albino mouse assessed as change in lymphocyte count at 5 to 1000 mg/kg, po relative to control; assay type: organism-based; parameters: dose 5-1000 mg/kg, route oral; settings: in vivo
# Mus musculus [6] = assay: Toxicity in Swiss albino mouse assessed as change in triglyceride level at 5 mg/kg, po (reference value: 121.45 +/- 24.02 mg/dL); assay type: organism-based; parameters: dose 5 mg/kg, route oral; settings: in vivo
# Mus musculus [7] = assay: Toxicity in Swiss albino mouse assessed as change in WBC count at 5 mg/kg, po (reference value: 14.2 +/- 7.49 X 10^3/mm'3); assay type: organism-based; parameters: dose 5 mg/kg, route oral; settings: in vivo
# Mus musculus [8] = assay: Toxicity in Swiss albino mouse assessed as absolute brain weight at 5 to 1000 mg/kg, po relative to control; assay type: organism-based; parameters: dose 5-1000 mg/kg, route oral; settings: in vivo
# Mus musculus [9] = assay: Toxicity in Swiss albino mouse assessed as change in body weight at 5 mg/kg, po (reference value: 24.5 +/- 0.76 g); assay type: organism-based; parameters: dose 5 mg/kg, route oral; settings: in vivo
# Tubulin (Homo sapiens) = Tubulin (Homo sapiens) (UniProt P68371+Q9H4B7+P0DPH7+P68366+Q13509+Q71U36+P04350+Q3ZCM7+P07437+P68363+Q9BQE3+Q6PEY2+Q13885+Q9BVA1+Q9BUF5); assay: Induction of tubulin polymerization (unknown origin) at 10 to 40 uM measured every min for 1 hr; assay type: protein-complex assay
# How it was run: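 Tubulin 3 mg/mL in 80 mM PIPES pH 6.9, 2 mM MgCl2, 0.5 mM EGTA, 1 mM GTP, 15% glycerol at 37 °C with test compounds at varied concentrations; turbidity at 340 nm read every min for 1 h; podophyllotoxin inhibitor and paclitaxel stabiliser references, DMSO negative control.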
# Mus musculus [10] = assay: Toxicity in Swiss albino mouse assessed as absolute liver weight at 5 to 1000 mg/kg, po relative to control; assay type: organism-based; parameters: dose 5-1000 mg/kg, route oral; settings: in vivo
# Mus musculus [11] = assay: Toxicity in Swiss albino mouse assessed as relative brain weight at 5 to 1000 mg/kg, po relative to control; assay type: organism-based; parameters: dose 5-1000 mg/kg, route oral; settings: in vivo
# How it was run: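 One oral dose (5–1000 mg/kg; DMSO then 0.7% carboxymethyl cellulose vehicle; controls vehicle-only) was given to groups of 6 mice (3 male, 3 female). On day 7 the animals were sacrificed and necropsied for gross pathology. Absolute and relative weights of vital organs were recorded and compared with control.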
# Mus musculus [12] = assay: Toxicity in Swiss albino mouse assessed as change in SGOT level at 50 mg/kg, po (reference value: 25.27 +/- 1.32 U/L); assay type: organism-based; parameters: dose 50 mg/kg, route oral; settings: in vivo
# Mus musculus [13] = assay: Toxicity in Swiss albino mouse assessed as change in SGOT level at 1000 mg/kg, po (reference value: 25.27 +/- 1.32 U/L); assay type: organism-based; parameters: dose 1000 mg/kg, route oral; settings: in vivo
# Mus musculus [14] = assay: Toxicity in Swiss albino mouse assessed as mortality up to 1000 mg/kg, po; assay type: organism-based; parameters: dose 1000 mg/kg, route oral; settings: in vivo
# How it was run: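 Acute oral toxicity per OECD guideline 423. Mice of 20–25 g, 3 male and 3 female per group (n = 6), acclimatised 7 days. Single oral dose of 5, 50, 300 or 1000 mg/kg in DMSO suspended in 0.7% carboxymethyl cellulose; controls got vehicle only. Mortality and clinical signs checked hourly on the dosing day, then daily. On day 7: body weight, haematology, serum biochemistry, necropsy and organ weights.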
# Mus musculus [15] = assay: Toxicity in Swiss albino mouse assessed as change in SGPT level at 300 mg/kg, po (reference value: 12.28 +/- 3.73 U/L); assay type: organism-based; parameters: dose 300 mg/kg, route oral; settings: in vivo
# Mus musculus [16] = assay: Toxicity in Swiss albino mouse assessed as change in albumin level at 50 mg/kg, po (reference value: 3.35 +/- 0.51 g/dL); assay type: organism-based; parameters: dose 50 mg/kg, route oral; settings: in vivo
# Mus musculus [17] = assay: Toxicity in Swiss albino mouse assessed as change in creatinine level at 5 mg/kg, po (reference value: 0.63 +/- 0.18 mg/dL); assay type: organism-based; parameters: dose 5 mg/kg, route oral; settings: in vivo
# Mus musculus [18] = assay: Toxicity in Swiss albino mouse assessed as change in creatinine level at 300 mg/kg, po (reference value: 0.63 +/- 0.18 mg/dL); assay type: organism-based; parameters: dose 300 mg/kg, route oral; settings: in vivo
# MDA-MB-231 [19] = assay: Cell cycle arrest in human MDA-MB-231 cells assessed as increase in sub-diploid population after 24 hrs by propidium iodide staining-based FACS analysis; assay type: functional
# How it was run: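 MDA-MB-231 grown in DMEM with 10% FBS at 37 °C, 5% CO2; 24 h treatment, then cold-PBS wash, 2 × 10⁶ cells/ml, absolute-ethanol fixation, RNase A, propidium iodide 50 µg/mL for 30 min at room temperature; flow cytometric DNA content, sub-diploid fraction scored.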
# Mus musculus [20] = assay: Toxicity in Swiss albino mouse assessed as change in triglyceride level at 300 mg/kg, po (reference value: 121.45 +/- 24.02 mg/dL); assay type: organism-based; parameters: dose 300 mg/kg, route oral; settings: in vivo
# Mus musculus [21] = assay: Toxicity in Swiss albino mouse assessed as change in SGOT level at 5 mg/kg, po (reference value: 25.27 +/- 1.32 U/L); assay type: organism-based; parameters: dose 5 mg/kg, route oral; settings: in vivo
# Mus musculus [22] = assay: Toxicity in Swiss albino mouse assessed as change in cholesterol level at 50 mg/kg, po (reference value: 81.64 +/- 4.26 mg/dL); assay type: organism-based; parameters: dose 50 mg/kg, route oral; settings: in vivo
smiles,measurement,setting,value
CCOC(=O)/C=C/c1ccc(O)c(/C(=C/c2ccc(O)cc2)C(=O)OCC)c1,IC50,MDA-MB-231 [1],15 µM
same,Activity,MCF7,Dose-dependent effect
same,Activity,Mus musculus [2],25 g
same,Activity,Mus musculus [3],Non-toxic
same,Activity,Mus musculus [4],12.52 U/L
same,Activity,Mus musculus [5],Non-toxic
same,Activity,Mus musculus [6],106.46 mg/dL
same,Activity,Mus musculus [7],14.6 ×10³ /mm3
same,Activity,Mus musculus [8],Non-toxic
same,Activity,Mus musculus [9],24.33 g
same,Activity,Tubulin (Homo sapiens),Active
same,Activity,Mus musculus [10],Non-toxic
same,Activity,Mus musculus [11],Non-toxic
same,Activity,Mus musculus [12],34.34 U/L
same,Activity,Mus musculus [13],53.29 U/L
same,Activity,Mus musculus [14],Non-toxic
same,Activity,Mus musculus [15],15.56 U/L
same,Activity,Mus musculus [16],2.76 g/dL
same,Activity,Mus musculus [17],1.05 mg/dL
same,Activity,Mus musculus [18],0.79 mg/dL
same,Activity,MDA-MB-231 [19],Dose-dependent effect
same,Activity,Mus musculus [20],134.38 mg/dL
same,Activity,Mus musculus [21],27.67 U/L
same,Activity,Mus musculus [22],58.62 mg/dL
